Measurements as given in ChEMBL document CHEMBL3232717 (J Med Chem, 2014).

Assays:
[1] = Plasma clearance in Sprague-Dawley rat at 1 mg/kg, iv and 2 mg/kg, po administered via gavage by LC-MS/MS analysis; format: ADME, organism-based
Outline: (§1)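 Male Sprague-Dawley rats, fasted overnight with water ad libitum and fed 4 h after dosing. TFA salt given as a saline solution, either 1 mg/kg iv via femoral-vein cannula (n = 2) or 2 mg/kg po by gavage (n = 3). EDTA blood taken at 5 min (iv only), 15 and 30 min, and 1, 2, 4, 6, 8, 24 and 48 h. Plasma protein-precipitated with acetonitrile and assayed by LC-MS/MS; noncompartmental analysis.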

[2] = Volume of distribution at steady state in Sprague-Dawley rat at 1 mg/kg, iv and 2 mg/kg, po administered via gavage by LC-MS/MS analysis; format: ADME, organism-based; details: in vivo, read-out: Vdss; outline: as §1
[3] = Terminal half life in Sprague-Dawley rat at 1 mg/kg, iv and 2 mg/kg, po administered via gavage by LC-MS/MS analysis; format: ADME, organism-based; details: in vivo, read-out: beta t1/2 (converted); outline: as §1
[4] = Cmax in Sprague-Dawley rat at 2 mg/kg, po administered via gavage by LC-MS/MS analysis; format: ADME, organism-based; design: dose 2 mg/kg, route oral; details: in vivo; outline: as §1
[5] = Tmax in Sprague-Dawley rat at 1 mg/kg, iv and 2 mg/kg, po administered via gavage by LC-MS/MS analysis; format: ADME, organism-based; details: in vivo; outline: as §1
[6] = Oral bioavailability in Sprague-Dawley rat at 2 mg/kg administered via gavage by LC-MS/MS analysis; format: ADME, organism-based; details: in vivo; outline: as §1
[7] = test system: Rattus norvegicus; assay: Dose normalized AUC in Sprague-Dawley rat at 1 mg/kg, iv and 2 mg/kg, po administered via gavage by LC-MS/MS analysis; format: ADME, organism-based; details: in vivo; outline: as §1
[8] = Volume of distribution at steady state in beagle dog at 1 mg/kg, iv and 2 mg/kg, po administered via gavage by LC-MS/MS analysis; format: ADME, organism-based, Canis lupus familiaris; details: in vivo, read-out: Vdss
Outline: (§2)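 Beagle dogs, fasted overnight with water ad libitum and fed 4 h postdose. TFA salt in saline given 1 mg/kg iv via cephalic vein (n = 2) or 2 mg/kg by gastric gavage (n = 2). EDTA blood drawn at 5 min (iv only), 15 and 30 min, and 1, 2, 4, 6, 8, 24, 30, 48 and 72 h. Acetonitrile-precipitated plasma quantified by LC-MS/MS; parameters derived noncompartmentally.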

[9] = Cmax in beagle dog at 2 mg/kg, po administered via gavage by LC-MS/MS analysis; format: ADME, organism-based, Canis lupus familiaris; design: dose 2 mg/kg, route oral; details: in vivo; outline: as §2
[10] = Tmax in beagle dog at 1 mg/kg, iv and 2 mg/kg, po administered via gavage by LC-MS/MS analysis; format: ADME, organism-based, Canis lupus familiaris; details: in vivo; outline: as §2
[11] = test system: Canis familiaris; assay: Dose normalized AUC in beagle dog at 1 mg/kg, iv and 2 mg/kg, po administered via gavage by LC-MS/MS analysis; format: ADME, organism-based, Canis lupus familiaris; details: in vivo; outline: as §2
[12] = in vivo; details: beagle, dog, plasma, iv, 1 mg/kg
[13] = in vivo; details: beagle, dog, po, 2 mg/kg
[14] = in vivo; details: beagle, dog
[15] = target: T1, Prolyl endopeptidase (Homo sapiens, UniProt P48147); assay: Inhibition of PEP (unknown origin)
T1 sequence (P48147 whole entry): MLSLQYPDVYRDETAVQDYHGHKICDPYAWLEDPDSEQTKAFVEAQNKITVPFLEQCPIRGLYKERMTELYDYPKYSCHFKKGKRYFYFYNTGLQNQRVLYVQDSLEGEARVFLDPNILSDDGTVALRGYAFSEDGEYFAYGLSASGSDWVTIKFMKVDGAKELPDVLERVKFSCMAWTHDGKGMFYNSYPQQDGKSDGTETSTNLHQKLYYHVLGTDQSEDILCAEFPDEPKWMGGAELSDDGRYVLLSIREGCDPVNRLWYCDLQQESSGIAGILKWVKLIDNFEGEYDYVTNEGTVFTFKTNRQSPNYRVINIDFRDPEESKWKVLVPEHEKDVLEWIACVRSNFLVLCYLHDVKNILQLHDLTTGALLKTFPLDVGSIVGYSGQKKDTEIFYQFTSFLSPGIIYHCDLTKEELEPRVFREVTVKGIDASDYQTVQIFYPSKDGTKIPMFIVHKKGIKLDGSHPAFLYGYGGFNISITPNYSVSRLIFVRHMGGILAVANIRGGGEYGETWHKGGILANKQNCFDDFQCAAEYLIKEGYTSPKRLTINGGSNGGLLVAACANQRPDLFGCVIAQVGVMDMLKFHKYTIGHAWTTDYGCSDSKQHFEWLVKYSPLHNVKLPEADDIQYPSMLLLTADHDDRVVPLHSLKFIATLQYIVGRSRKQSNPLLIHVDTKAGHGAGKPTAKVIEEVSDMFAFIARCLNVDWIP

[16] = target: Dipeptidyl peptidase 8 (Homo sapiens, UniProt Q6V1X1); assay: Inhibition of DPP8 (unknown origin)
[17] = target: Dipeptidyl peptidase 9 (Homo sapiens, UniProt Q86TI2); assay: Inhibition of DPP9 (unknown origin)
[18] = Inhibition of potassium channel IKr (unknown origin)
[19] = target: Voltage-dependent L-type calcium channel subunit alpha-1C (Homo sapiens, UniProt Q13936); assay: Inhibition of Cav1.2 (unknown origin)
[20] = target: Sodium channel protein type 5 subunit alpha (Homo sapiens, UniProt Q14524); assay: Inhibition of Nav1.5 (unknown origin)
Outline: (§3)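 Cardiac ion channel panel run on PatchXpress, testing functional currents (hERG/IKr, INa, ICaL) up to 30 μM. IKr was additionally assessed by nonfunctional MK-499 displacement binding.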

[21] = test system: Plasma; assay: Plasma concentration in mouse at 0.3 mg/kg, po; format: ADME, organism-based; design: dose 0.3 mg/kg, route oral; details: in vivo
Outline: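 Lean mice dosed orally 1 h before an oral dextrose challenge (OGTT); plasma drug concentration measured alongside plasma DPP-4 activity in the accompanying pharmacodynamic study.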

[22] = target: Dipeptidyl peptidase 4 (Mus musculus, UniProt P28843); assay: Inhibition of DPP4 in mouse plasma
Outline: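 Plasma DPP-4 inhibition measured in 50% mouse plasma; IC50 read-out.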

[23] = Unbound fraction in CD-1 mouse plasma at 1 to 100 uM; format: ADME, cell-free
Outline: (§4)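 Radiolabelled ([3H]) compound added to plasma at 1, 10 and 100 μM; mean percentage unbound reported for each species.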

[24] = Unbound fraction in Sprague-Dawley rat plasma at 1 to 100 uM; format: ADME, cell-free; outline: as §4
[25] = Unbound fraction in beagle dog plasma at 1 to 100 uM; format: ADME, cell-free, Canis lupus familiaris; outline: as §4
[26] = Unbound fraction in human plasma at 1 to 100 uM; format: ADME, cell-free; outline: as §4
[27] = Ratio of drug level in brain to plasma in CD-1 mouse
[28] = Ratio of drug level in brain to plasma in Sprague-Dawley rat
[29] = Ratio of drug level in brain to plasma in beagle dog
[30] = Ratio of drug level in brain to plasma in human
[31] = test system: Salmonella typhimurium; assay: Genotoxicity in Salmonella typhimurium by Ames mutagenicity test; format: toxicity, organism-based; details: salmonella enterica subsp. enterica serovar typhimurium
[32] = target: Voltage-gated L-type calcium channel (Homo sapiens, UniProt Q13936+Q13698+Q01668+O60840); assay: Effect on L-type Ca2+ channel (unknown origin) up to 30 uM; outline: as §3
[33] = test system: Rattus norvegicus; assay: Toxicity in rat assessed as mortality at 100 mg/kg/day, po for 14 days; format: organism-based; design: route oral; details: in vivo, 336 h
Outline: (§5)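 Exploratory 14-day oral safety study in male rats, dosed daily. Endpoints were mortality, physical signs observed over the dosing period, and clinical pathology parameters, including glucose and triglycerides.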

[34] = test system: Rattus norvegicus; assay: Toxicity in rat assessed as physical signs at 100 mg/kg/day, po for 14 days; format: organism-based; design: route oral; details: in vivo, 336 h; outline: as §5
[35] = test system: Rattus norvegicus; assay: Toxicity in rat assessed as decrease in glucose level at 100 mg/kg/day, po for 14 days; format: organism-based; design: route oral; details: in vivo, 336 h; outline: as §5
[36] = test system: Rattus norvegicus; assay: Toxicity in rat assessed as decrease in triglyceride level at 100 mg/kg/day, po for 14 days; format: organism-based; design: route oral; details: in vivo, 336 h; outline: as §5
[37] = test system: Rattus norvegicus; assay: Toxicity in rat assessed as decrease in cholesterol level at 100 mg/kg/day, po for 14 days; format: organism-based; design: route oral; details: in vivo, 336 h; outline: as §5
[38] = AUC (0 to 24 hrs) in rat at 100 mg/kg/day, po administered for 14 days; format: ADME, organism-based; design: dose 100 mg/kg/day, time < 24 hr, route oral; details: plasma
Outline: (§6)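 Exploratory 14-day oral safety study in male rats dosed at 100 mg/kg/day; AUC(0-24h), Cmax and Tmax determined.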

[39] = Cmax in rat at 100 mg/kg/day, po administered for 14 days; format: ADME, organism-based; design: dose 100 mg/kg/day, route oral; details: in vivo; outline: as §6
[40] = Tmax in rat at 100 mg/kg/day, po administered for 14 days; format: ADME, organism-based; design: route oral; details: in vivo; outline: as §6
[41] = target: Dipeptidyl peptidase 2 (Homo sapiens, UniProt Q9UHL4); assay: Inhibition of QPP (unknown origin)
[42] = target: T2, Prolyl endopeptidase FAP (Homo sapiens, UniProt Q12884); assay: Inhibition of FAP (unknown origin)
T2 sequence (Q12884 whole entry): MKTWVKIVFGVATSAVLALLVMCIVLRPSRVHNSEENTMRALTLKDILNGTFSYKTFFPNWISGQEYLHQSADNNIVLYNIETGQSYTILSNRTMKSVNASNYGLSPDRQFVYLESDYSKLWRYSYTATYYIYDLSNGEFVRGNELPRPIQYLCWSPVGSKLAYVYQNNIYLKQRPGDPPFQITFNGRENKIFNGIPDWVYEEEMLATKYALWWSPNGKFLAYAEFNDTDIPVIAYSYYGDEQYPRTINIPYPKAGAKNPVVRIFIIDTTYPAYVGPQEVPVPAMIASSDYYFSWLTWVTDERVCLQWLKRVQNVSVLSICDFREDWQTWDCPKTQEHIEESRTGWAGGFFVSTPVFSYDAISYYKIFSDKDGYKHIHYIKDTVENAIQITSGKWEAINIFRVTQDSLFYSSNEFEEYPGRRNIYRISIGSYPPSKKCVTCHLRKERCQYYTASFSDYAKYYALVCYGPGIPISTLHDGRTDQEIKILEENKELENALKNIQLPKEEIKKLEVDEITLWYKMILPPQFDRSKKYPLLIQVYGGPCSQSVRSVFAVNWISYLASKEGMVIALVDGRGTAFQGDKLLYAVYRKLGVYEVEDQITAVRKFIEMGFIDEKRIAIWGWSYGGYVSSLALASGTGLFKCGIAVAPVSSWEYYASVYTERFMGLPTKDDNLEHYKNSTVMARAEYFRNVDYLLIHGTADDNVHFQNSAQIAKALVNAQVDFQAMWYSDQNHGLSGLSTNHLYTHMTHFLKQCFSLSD

[43] = species on record: Mus musculus; assay: animal or person; details: Blood, po, 1 h, read-out: INH
[44] = species on record: Mus musculus; assay: animal or person; details: Blood, po, 1 h, read-out: INH; remark: listed apart in the source
[45] = species on record: Mus musculus; assay: animal or person; details: Plasma, po, read-out: INH

Sequence of Dipeptidyl peptidase 8 (Q6V1X1 whole entry): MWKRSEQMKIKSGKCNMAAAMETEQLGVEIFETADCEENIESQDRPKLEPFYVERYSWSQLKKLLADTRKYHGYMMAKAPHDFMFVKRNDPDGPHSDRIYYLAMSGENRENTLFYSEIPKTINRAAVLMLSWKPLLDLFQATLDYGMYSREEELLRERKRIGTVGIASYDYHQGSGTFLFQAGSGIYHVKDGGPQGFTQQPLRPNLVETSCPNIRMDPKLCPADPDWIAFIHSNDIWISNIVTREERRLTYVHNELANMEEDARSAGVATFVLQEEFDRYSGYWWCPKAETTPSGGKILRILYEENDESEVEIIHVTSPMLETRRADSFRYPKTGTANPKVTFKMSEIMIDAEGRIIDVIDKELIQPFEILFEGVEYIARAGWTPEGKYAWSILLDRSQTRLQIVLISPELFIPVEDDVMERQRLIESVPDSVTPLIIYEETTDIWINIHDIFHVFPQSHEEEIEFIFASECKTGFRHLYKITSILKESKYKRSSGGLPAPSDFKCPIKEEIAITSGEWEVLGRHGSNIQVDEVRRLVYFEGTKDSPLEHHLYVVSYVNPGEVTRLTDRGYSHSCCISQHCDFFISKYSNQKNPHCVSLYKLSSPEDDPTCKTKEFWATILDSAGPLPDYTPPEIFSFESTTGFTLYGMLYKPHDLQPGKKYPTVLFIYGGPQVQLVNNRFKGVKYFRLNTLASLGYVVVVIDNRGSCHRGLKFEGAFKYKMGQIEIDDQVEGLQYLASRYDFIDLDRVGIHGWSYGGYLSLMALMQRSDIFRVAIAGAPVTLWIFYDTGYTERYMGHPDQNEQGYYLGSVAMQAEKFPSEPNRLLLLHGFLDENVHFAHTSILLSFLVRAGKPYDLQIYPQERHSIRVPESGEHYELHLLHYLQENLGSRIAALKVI
Sequence of Dipeptidyl peptidase 4 (P28843 whole entry): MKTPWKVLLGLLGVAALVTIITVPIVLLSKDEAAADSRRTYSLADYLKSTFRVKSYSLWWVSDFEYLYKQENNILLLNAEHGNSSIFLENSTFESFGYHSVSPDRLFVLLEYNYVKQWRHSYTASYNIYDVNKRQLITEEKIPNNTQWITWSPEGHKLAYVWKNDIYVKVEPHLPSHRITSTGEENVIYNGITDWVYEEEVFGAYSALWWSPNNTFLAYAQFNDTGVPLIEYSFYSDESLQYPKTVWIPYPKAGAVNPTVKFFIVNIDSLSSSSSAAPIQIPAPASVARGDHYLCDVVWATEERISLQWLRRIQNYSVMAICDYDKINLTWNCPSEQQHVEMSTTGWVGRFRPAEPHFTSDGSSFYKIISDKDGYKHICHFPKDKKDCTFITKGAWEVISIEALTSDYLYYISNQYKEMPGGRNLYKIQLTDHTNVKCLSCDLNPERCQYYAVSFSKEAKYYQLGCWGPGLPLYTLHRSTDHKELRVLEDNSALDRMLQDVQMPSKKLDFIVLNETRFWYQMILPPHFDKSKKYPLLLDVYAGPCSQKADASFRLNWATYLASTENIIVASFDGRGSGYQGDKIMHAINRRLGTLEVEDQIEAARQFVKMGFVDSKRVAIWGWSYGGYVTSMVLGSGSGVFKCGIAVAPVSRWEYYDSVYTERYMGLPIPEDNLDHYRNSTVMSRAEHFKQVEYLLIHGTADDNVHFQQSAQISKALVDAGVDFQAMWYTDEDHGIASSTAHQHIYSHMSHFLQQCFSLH
Sequence of Sodium channel protein type 5 subunit alpha (Q14524 whole entry): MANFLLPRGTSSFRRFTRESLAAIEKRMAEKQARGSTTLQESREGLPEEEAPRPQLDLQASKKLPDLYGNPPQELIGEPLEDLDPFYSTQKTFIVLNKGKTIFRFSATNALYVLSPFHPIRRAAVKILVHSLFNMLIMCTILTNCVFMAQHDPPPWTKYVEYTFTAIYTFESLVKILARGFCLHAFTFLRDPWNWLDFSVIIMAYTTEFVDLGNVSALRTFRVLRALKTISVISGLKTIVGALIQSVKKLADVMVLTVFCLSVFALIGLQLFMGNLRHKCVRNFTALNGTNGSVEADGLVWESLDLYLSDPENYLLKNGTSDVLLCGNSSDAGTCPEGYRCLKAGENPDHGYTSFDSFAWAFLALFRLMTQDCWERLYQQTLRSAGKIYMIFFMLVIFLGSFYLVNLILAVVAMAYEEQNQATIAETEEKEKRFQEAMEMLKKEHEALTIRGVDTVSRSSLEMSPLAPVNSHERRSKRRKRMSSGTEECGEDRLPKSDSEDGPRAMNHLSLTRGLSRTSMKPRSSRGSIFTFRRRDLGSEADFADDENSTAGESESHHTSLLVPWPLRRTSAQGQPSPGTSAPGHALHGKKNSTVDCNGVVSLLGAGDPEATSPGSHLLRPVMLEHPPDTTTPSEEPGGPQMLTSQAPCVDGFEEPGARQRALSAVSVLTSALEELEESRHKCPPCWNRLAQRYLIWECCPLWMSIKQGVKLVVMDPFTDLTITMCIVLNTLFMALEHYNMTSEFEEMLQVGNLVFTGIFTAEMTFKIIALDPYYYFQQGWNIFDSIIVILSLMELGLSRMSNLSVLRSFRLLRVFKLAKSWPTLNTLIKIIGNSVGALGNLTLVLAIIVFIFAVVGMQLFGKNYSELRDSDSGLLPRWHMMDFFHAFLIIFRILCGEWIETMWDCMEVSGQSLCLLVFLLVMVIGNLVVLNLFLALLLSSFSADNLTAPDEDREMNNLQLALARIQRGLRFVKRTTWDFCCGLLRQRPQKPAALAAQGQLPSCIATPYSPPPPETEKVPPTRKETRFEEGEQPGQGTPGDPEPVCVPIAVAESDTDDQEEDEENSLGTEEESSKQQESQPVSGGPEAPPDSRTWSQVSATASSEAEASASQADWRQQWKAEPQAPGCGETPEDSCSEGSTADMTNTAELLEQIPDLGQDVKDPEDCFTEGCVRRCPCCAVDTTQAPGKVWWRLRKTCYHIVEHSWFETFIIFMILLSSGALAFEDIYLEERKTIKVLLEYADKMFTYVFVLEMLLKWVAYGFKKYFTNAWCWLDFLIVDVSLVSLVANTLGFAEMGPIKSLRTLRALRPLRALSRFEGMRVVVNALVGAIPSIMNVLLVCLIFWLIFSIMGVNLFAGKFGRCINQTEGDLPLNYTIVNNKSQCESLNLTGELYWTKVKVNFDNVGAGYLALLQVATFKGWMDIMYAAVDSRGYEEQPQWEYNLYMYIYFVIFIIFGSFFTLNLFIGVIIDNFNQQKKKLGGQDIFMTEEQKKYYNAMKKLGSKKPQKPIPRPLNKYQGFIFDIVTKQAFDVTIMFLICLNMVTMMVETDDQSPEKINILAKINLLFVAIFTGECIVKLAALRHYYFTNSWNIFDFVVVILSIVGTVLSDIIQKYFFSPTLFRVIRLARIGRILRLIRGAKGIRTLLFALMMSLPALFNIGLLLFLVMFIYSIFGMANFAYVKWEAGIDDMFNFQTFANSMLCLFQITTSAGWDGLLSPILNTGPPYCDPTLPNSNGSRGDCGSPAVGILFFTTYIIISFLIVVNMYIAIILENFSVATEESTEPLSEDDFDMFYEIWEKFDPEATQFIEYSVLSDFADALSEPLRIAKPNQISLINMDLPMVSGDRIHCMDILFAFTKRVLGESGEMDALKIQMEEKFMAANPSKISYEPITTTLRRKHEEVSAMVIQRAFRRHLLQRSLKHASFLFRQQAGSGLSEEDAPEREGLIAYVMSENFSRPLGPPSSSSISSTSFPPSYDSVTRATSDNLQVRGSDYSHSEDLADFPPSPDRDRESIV
Sequence of Dipeptidyl peptidase 9 (Q86TI2 whole entry): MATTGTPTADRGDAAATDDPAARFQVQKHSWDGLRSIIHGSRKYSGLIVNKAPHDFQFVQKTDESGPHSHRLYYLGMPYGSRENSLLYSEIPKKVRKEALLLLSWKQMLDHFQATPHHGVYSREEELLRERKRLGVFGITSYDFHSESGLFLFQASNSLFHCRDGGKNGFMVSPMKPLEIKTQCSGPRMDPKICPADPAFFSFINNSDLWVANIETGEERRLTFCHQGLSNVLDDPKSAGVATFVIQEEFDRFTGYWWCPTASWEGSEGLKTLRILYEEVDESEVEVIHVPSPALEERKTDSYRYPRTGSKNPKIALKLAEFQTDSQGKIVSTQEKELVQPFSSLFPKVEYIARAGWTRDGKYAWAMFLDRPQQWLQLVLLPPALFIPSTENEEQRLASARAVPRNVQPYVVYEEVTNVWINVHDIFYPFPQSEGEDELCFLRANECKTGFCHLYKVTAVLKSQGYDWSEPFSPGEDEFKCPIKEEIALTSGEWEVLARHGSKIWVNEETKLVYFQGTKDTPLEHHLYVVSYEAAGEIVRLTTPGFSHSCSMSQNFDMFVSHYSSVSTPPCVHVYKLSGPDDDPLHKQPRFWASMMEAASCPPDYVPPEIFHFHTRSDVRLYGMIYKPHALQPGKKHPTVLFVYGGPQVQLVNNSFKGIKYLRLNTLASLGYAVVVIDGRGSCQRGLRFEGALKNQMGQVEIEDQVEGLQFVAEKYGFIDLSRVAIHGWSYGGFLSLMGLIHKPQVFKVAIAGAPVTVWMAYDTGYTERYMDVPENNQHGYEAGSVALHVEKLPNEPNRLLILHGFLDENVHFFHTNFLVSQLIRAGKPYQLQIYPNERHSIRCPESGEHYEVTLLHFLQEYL

**Q.** For `CS(=O)(=O)n1cc2c(n1)CN([C@H]1CO[C@H](c3cc(F)ccc3F)[C@@H](N)C1)C2.O=C(O)C(F)(F)F`, which clearance [1] is on record?
**A.** 1.1 mL/min/kg

**Q.** And the Vd [2]?
**A.** 0.8 L/kg

**Q.** What about the half-life [3] of the same molecule?
**A.** 11 h

**Q.** What about the Cmax [4] of the same molecule?
**A.** 9 µM

**Q.** And the Tmax [5]?
**A.** 1 h

**Q.** And the bioavailability [6]?
**A.** 100%

**Q.** What about the AUC/dose [7] of the same molecule?
**A.** 47.8 µM·h/mg/kg

**Q.** What about the Vd [8] of the same molecule?
**A.** 1.3 L/kg

**Q.** What about the Cmax [9] of the same molecule?
**A.** 5.9 µM

**Q.** What about the Tmax [10] of the same molecule?
**A.** 1.3 h

**Q.** And the AUC/dose [11]?
**A.** 54 µM·h/mg/kg

**Q.** And the clearance [12]?
**A.** 0.9 mL/min/kg

**Q.** And the bioavailability [13]?
**A.** 100%

**Q.** And the half-life [14]?
**A.** 22 h

**Q.** Which results are given for `CS(=O)(=O)n1cc2c(n1)CN([C@H]1CO[C@H](c3cc(F)ccc3F)[C@@H](N)C1)C2` [OMARIGLIPTIN]?
**A.** IC50 [15]: > 67 µM; IC50 [16]: > 67 µM; IC50 [17]: > 67 µM; IC50 [18]: > 30 µM; IC50 [19]: > 30 µM; IC50 [20]: > 30 µM; concentration [21]: 0.521 µM; IC50 [22]: 0.0439 µM; fraction unbound at up to 100 µM [23]: 0.38; fraction unbound at up to 100 µM [24]: 0.15; fraction unbound at up to 100 µM [25]: 0.43; fraction unbound at up to 100 µM [26]: 0.68; Kp [27]: 0.6; Kp [28]: 0.6; Kp [29]: 0.6; Kp [30]: 0.6; Activity [31]: Non-toxic; Activity [32]: Not Active; Activity [33]: Non-toxic; Activity [34]: Non-toxic; Activity [35]: Toxic; Activity [36]: Toxic; Activity [37]: Toxic; AUC at 24 h [38]: 5000 µM·h; Cmax [39]: 371 µM; Tmax [40]: 2 h; IC50 [41]: > 67 µM; IC50 [42]: > 67 µM; inhibition in vivo at 0.01 mg/kg [43]: 7%; inhibition in vivo at 0.3 mg/kg [44]: 51%; inhibition in vivo at 0.3 mg/kg [45]: 85%
